Where “and” joins values, the source holds several entries; their conditions need not be identical. Equal values may be shown once.
Key:
Plasmodium berghei [1] = test: Antimalarial activity in Plasmodium berghei infected mice (Mus musculus) after subcutaneous 160 mg/kg dose; format: functional
Procedure, shortened: (§1)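 Normal drug-sensitive P. berghei strain in mice. Compound dissolved or suspended in sesame or peanut oil, given parenterally as a single subcutaneous dose 72 h postinfection.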

Plasmodium berghei [2] = test: Antimalarial activity in Plasmodium berghei infected mice (Mus musculus) after subcutaneous 320 mg/kg dose; format: functional; procedure, shortened: as §1
Plasmodium berghei [3] = test: Antimalarial activity in Plasmodium berghei infected mice (Mus musculus) after subcutaneous 640 mg/kg dose; format: functional; procedure, shortened: as §1
Plasmodium berghei [4] = test: (§2) Antimalarial activity in Plasmodium berghei infected mice (Mus musculus) after 80 mg/kg subcutaneous dose; format: functional; procedure, shortened: as §1
Plasmodium berghei [5] = test: Antimalarial activity in Plasmodium berghei infected mice (Mus musculus) after 160 mg/kg subcutaneous dose; format: functional
Procedure, shortened: (§3)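 […] in mice infected with a normal drug-sensitive P. berghei strain. Compound dissolved or suspended in sesame or peanut oil, given as a single subcutaneous dose 72 h postinfection.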

Plasmodium berghei [6] = test: Antimalarial activity in Plasmodium berghei infected mice (Mus musculus) after 20 mg/kg subcutaneous dose; format: functional; procedure, shortened: as §3
Plasmodium berghei [7] = test: Antimalarial activity in Plasmodium berghei infected mice (Mus musculus) after 320 mg/kg subcutaneous dose; format: functional; procedure, shortened: as §3
Plasmodium berghei [8] = test: as §2; format: functional; procedure, shortened: as §3; remark: listed apart in the source
Plasmodium berghei [9] = test: (§4) Antimalarial activity in Plasmodium berghei infected mice (Mus musculus) after 40 mg/kg subcutaneous dose; format: functional; procedure, shortened: as §3
Plasmodium berghei [10] = test: Antimalarial activity Plasmodium berghei infected mice (Mus musculus) after 640 mg/kg subcutaneous dose; format: functional; procedure, shortened: as §3
Plasmodium berghei [11] = test: as §4; format: functional; procedure, shortened: as §1; remark: listed apart in the source
Plasmodium berghei [12] = test: Antimalarial activity was measured against mice (Mus musculus) infected with Plasmodium berghei by subcutaneous administration of 640 mg/kg dose; format: organism-based; set-up: dose 640 mg/kg, route subcutaneous; conditions: in vivo, sc; procedure, shortened: as §3

## O=c1c2c(n(O)c3ccc(Cl)cc13)CC(c1ccc(Cl)c(Cl)c1)C/C2=N\CCCNCCO (stereo not given)
Plasmodium berghei [1]
  No. of cured mice: 3
Plasmodium berghei [2]
  No. of cured mice: 4
Plasmodium berghei [3]
  No. of cured mice: 5
Plasmodium berghei [4]
  No. of cured mice: 1
Plasmodium berghei [5]
  Delta mean survival time: 9.6
Plasmodium berghei [6]
  Delta mean survival time: 2
Plasmodium berghei [7]
  Delta mean survival time: 11.6
Plasmodium berghei [8]
  Delta mean survival time: 7.9
Plasmodium berghei [9]
  Delta mean survival time: 6.6

## O=C1CC(c2cccc(Br)c2)Cc2c1c(=O)c1cc(Cl)ccc1n2O (stereo not given)
Plasmodium berghei [1]
  No. of cured mice: 1
Plasmodium berghei [2]
  No. of cured mice: 1
Plasmodium berghei [3]
  No. of cured mice: 4
Plasmodium berghei [5]
  Delta mean survival time: 9.2
Plasmodium berghei [6]
  Delta mean survival time: 0.1
Plasmodium berghei [7]
  Delta mean survival time: 10.7
Plasmodium berghei [10]
  Delta mean survival time: 7.9
Plasmodium berghei [8]
  Delta mean survival time: 5.9
Plasmodium berghei [9]
  Delta mean survival time: 2.5

## O=C1CC(c2c(Cl)cccc2Cl)Cc2c1c(=O)c1cc(Cl)ccc1n2O (stereo not given)
Plasmodium berghei [1]
  No. of cured mice: 1
Plasmodium berghei [2]
  No. of cured mice: 3
Plasmodium berghei [3]
  No. of cured mice: 2
Plasmodium berghei [5]
  Delta mean survival time: 5.8
Plasmodium berghei [6]
  Delta mean survival time: 0.7
Plasmodium berghei [7]
  Delta mean survival time: 23.9
Plasmodium berghei [10]
  Delta mean survival time: 11.2
Plasmodium berghei [8]
  Delta mean survival time: 5.1
Plasmodium berghei [9]
  Delta mean survival time: 1.5

## CN(C)CCC/N=C1\CC(c2ccc([N+](=O)[O-])cc2)Cc2nc3ccc(Cl)cc3c(O)c21 (stereo not given)
Plasmodium berghei [3]
  No. of cured mice: 1
Plasmodium berghei [5]
  Delta mean survival time: 8.6
Plasmodium berghei [6]
  Delta mean survival time: 0.4
Plasmodium berghei [7]
  Delta mean survival time: 11.6
Plasmodium berghei [10]
  Delta mean survival time: 11.8
Plasmodium berghei [8]
  Delta mean survival time: 3
Plasmodium berghei [9]
  Delta mean survival time: 1

## CC(C)CN(CC/N=C1\CC(c2ccc(Cl)c(Cl)c2)Cc2c1c(=O)c1cc(Cl)ccc1n2O)CC(C)C (stereo not given)
Plasmodium berghei [1]
  No. of cured mice: 2
Plasmodium berghei [2]
  No. of cured mice: 1
Plasmodium berghei [11]
  No. of cured mice: 1
Plasmodium berghei [3]
  No. of cured mice: 5
Plasmodium berghei [4]
  No. of cured mice: 1
Plasmodium berghei [5]
  Delta mean survival time: 9.7
Plasmodium berghei [6]
  Delta mean survival time: 3.6
Plasmodium berghei [7]
  Delta mean survival time: 13
Plasmodium berghei [8]
  Delta mean survival time: 6.3
Plasmodium berghei [9]
  Delta mean survival time: 5.3

## CCN(CC)Cc1cccc(/N=C2\CC(c3ccc(Cl)c(Cl)c3)Cc3c2c(=O)c2cc(Cl)ccc2n3O)c1 (stereo not given)
Plasmodium berghei [1]
  No. of cured mice: 2
Plasmodium berghei [2]
  No. of cured mice: 4
Plasmodium berghei [3]
  No. of cured mice: 4
Plasmodium berghei [5]
  Delta mean survival time: 10.3
Plasmodium berghei [6]
  Delta mean survival time: 1.6
Plasmodium berghei [7]
  Delta mean survival time: 22.6
Plasmodium berghei [10]
  Delta mean survival time: 42.6
Plasmodium berghei [8]
  Delta mean survival time: 8
Plasmodium berghei [9]
  Delta mean survival time: 6.6

## O=c1c2c(n(O)c3ccc(Cl)cc13)CC(c1cccc(C(F)(F)F)c1)C/C2=N\CCN1CCCC1 (stereo not given)
Plasmodium berghei [12]
  No. of toxic deaths: 1
Plasmodium berghei [1]
  No. of cured mice: 4
Plasmodium berghei [2]
  No. of cured mice: 5
Plasmodium berghei [3]
  No. of cured mice: 4
Plasmodium berghei [5]
  Delta mean survival time: 9.6
Plasmodium berghei [8]
  Delta mean survival time: 8
Plasmodium berghei [9]
  Delta mean survival time: 6.6

## CCC1/C(=N\CCCN(C)C)c2c(nc3ccc(Cl)cc3c2O)CC1c1ccc(C(F)(F)F)cc1 (stereo not given)
Plasmodium berghei [2]
  No. of cured mice: 2
Plasmodium berghei [3]; 640 mg/kg
  No. of cured mice: 4 and 3
Plasmodium berghei [6]
  Delta mean survival time: 0.3
Plasmodium berghei [7]
  Delta mean survival time: 10
Plasmodium berghei [10]; 640 mg/kg
  Delta mean survival time: 6.7 and 10.2
Plasmodium berghei [8]
  Delta mean survival time: 5.3
Plasmodium berghei [9]
  Delta mean survival time: 3.3

## CC1C(=O)c2c(nc3ccc(Cl)cc3c2O)CC1c1ccc(Cl)c(C(F)(F)F)c1 (stereo not given)
Plasmodium berghei [1]
  No. of cured mice: 1
Plasmodium berghei [2]
  No. of cured mice: 1
Plasmodium berghei [3]
  No. of cured mice: 2
Plasmodium berghei [5]
  Delta mean survival time: 1.5
Plasmodium berghei [6]
  Delta mean survival time: 0.9
Plasmodium berghei [7]
  Delta mean survival time: 5
Plasmodium berghei [10]
  Delta mean survival time: 5.7
Plasmodium berghei [8]
  Delta mean survival time: 1.1
Plasmodium berghei [9]
  Delta mean survival time: 0.7

## O=C1CC(c2ccccc2)Cc2c1c(=O)c1cc(Cl)ccc1n2O (stereo not given)
Plasmodium berghei [1]
  No. of cured mice: 2
Plasmodium berghei [2]
  No. of cured mice: 2
Plasmodium berghei [3]
  No. of cured mice: 3
Plasmodium berghei [5]
  Delta mean survival time: 5.7
Plasmodium berghei [6]
  Delta mean survival time: 1.8
Plasmodium berghei [7]
  Delta mean survival time: 9.3
Plasmodium berghei [10]
  Delta mean survival time: 11.5
Plasmodium berghei [8]
  Delta mean survival time: 5.6
Plasmodium berghei [9]
  Delta mean survival time: 4

## COc1cc(C2C/C(=N\CCCN3CCCCC3)c3c(n(O)c4ccc(Cl)cc4c3=O)C2)cc(OC)c1OC (stereo not given)
Plasmodium berghei [12]
  No. of toxic deaths: 1
Plasmodium berghei [5]
  Delta mean survival time: 1.4
Plasmodium berghei [10]
  Delta mean survival time: 4.5
Plasmodium berghei [9]
  Delta mean survival time: 0.3

## CCN(CC)CC(C)(C)C/N=C1\CC(c2ccc(Cl)c(Cl)c2)Cc2c1c(=O)c1cc(Cl)ccc1n2O (stereo not given)
Plasmodium berghei [1]
  No. of cured mice: 4
Plasmodium berghei [2]
  No. of cured mice: 4
Plasmodium berghei [11]
  No. of cured mice: 1
Plasmodium berghei [3]
  No. of cured mice: 5
Plasmodium berghei [4]
  No. of cured mice: 2
Plasmodium berghei [5]
  Delta mean survival time: 14.6
Plasmodium berghei [6]
  Delta mean survival time: 4
Plasmodium berghei [7]
  Delta mean survival time: 13.6
Plasmodium berghei [8]
  Delta mean survival time: 10.3
Plasmodium berghei [9]
  Delta mean survival time: 9.6

## CN(C)CCC/N=C1\CC2(CCCCC2)Cc2nc3ccc(Cl)cc3c(O)c21
Plasmodium berghei [12]
  No. of toxic deaths: 1
Plasmodium berghei [5]
  Delta mean survival time: 0
Plasmodium berghei [10]
  Delta mean survival time: 0.4
Plasmodium berghei [9]
  Delta mean survival time: 0.6

## COCCC/N=C1\CC(c2cccc(C(F)(F)F)c2)Cc2c1c(=O)c1cc(Cl)ccc1n2O (stereo not given)
Plasmodium berghei [1]
  No. of cured mice: 1
Plasmodium berghei [2]
  No. of cured mice: 3
Plasmodium berghei [3]
  No. of cured mice: 5
Plasmodium berghei [4]
  No. of cured mice: 1
Plasmodium berghei [5]
  Delta mean survival time: 5.1
Plasmodium berghei [7]
  Delta mean survival time: 13.8

## CC1C(=O)c2c(nc3ccc(Cl)cc3c2O)CC1c1ccc(Cl)cc1Cl (stereo not given)
Plasmodium berghei [1]
  No. of cured mice: 2
Plasmodium berghei [2]
  No. of cured mice: 2
Plasmodium berghei [3]
  No. of cured mice: 5
Plasmodium berghei [4]
  No. of cured mice: 2
Plasmodium berghei [5]
  Delta mean survival time: 15
Plasmodium berghei [6]
  Delta mean survival time: 8.2
Plasmodium berghei [7]
  Delta mean survival time: 17
Plasmodium berghei [8]
  Delta mean survival time: 1.18
Plasmodium berghei [9]; 40 mg/kg
  Delta mean survival time: 10 and 9.3

## O=C1CC(c2ccc(C(F)(F)F)cc2)Cc2nc3ccc(Br)cc3c(O)c21 (stereo not given)
Plasmodium berghei [1]
  No. of cured mice: 1
Plasmodium berghei [2]
  No. of cured mice: 3
Plasmodium berghei [3]
  No. of cured mice: 4
Plasmodium berghei [5]
  Delta mean survival time: 4.4
Plasmodium berghei [6]
  Delta mean survival time: 3.6
Plasmodium berghei [7]
  Delta mean survival time: 10.6
Plasmodium berghei [10]
  Delta mean survival time: 12.8
Plasmodium berghei [8]
  Delta mean survival time: 3
Plasmodium berghei [9]
  Delta mean survival time: 5

## COc1ccc(C2CC(=O)c3c(n(O)c4ccc(Cl)cc4c3=O)C2)cc1 (stereo not given)
Plasmodium berghei [5]
  Delta mean survival time: 1.4
Plasmodium berghei [6]
  Delta mean survival time: 0.6
Plasmodium berghei [7]
  Delta mean survival time: 4.6
Plasmodium berghei [10]
  Delta mean survival time: 5.7
Plasmodium berghei [8]
  Delta mean survival time: 1.2
Plasmodium berghei [9]
  Delta mean survival time: 0.6

## O=C1CC(c2ccc(C(F)(F)F)cc2)Cc2c1c(=O)c1cc(Cl)ccc1n2Cc1ccccc1 (stereo not given)
Plasmodium berghei [12]
  No. of toxic deaths: 1
Plasmodium berghei [5]
  Delta mean survival time: 0
Plasmodium berghei [10]
  Delta mean survival time: 0.3
Plasmodium berghei [9]
  Delta mean survival time: 0.2

## CN(C)CCC/N=C1\CC(c2ccncc2)Cc2nc3ccc(Cl)cc3c(O)c21 (stereo not given)
Plasmodium berghei [5]
  Delta mean survival time: 1.3
Plasmodium berghei [6]
  Delta mean survival time: 0.7
Plasmodium berghei [7]
  Delta mean survival time: 2.5
Plasmodium berghei [10]
  Delta mean survival time: 4.3
Plasmodium berghei [8]
  Delta mean survival time: 1.3
Plasmodium berghei [9]
  Delta mean survival time: 0.1

## CN(C)CCC/N=C1\CC(c2ccc(C(F)(F)F)cc2)Cc2nc3ccc(I)cc3c(O)c21 (stereo not given)
Plasmodium berghei [12]
  No. of toxic deaths: 1
Plasmodium berghei [1]
  No. of cured mice: 2
Plasmodium berghei [3]
  No. of cured mice: 1
Plasmodium berghei [5]
  Delta mean survival time: 7.3
Plasmodium berghei [10]
  Delta mean survival time: 14
Plasmodium berghei [9]
  Delta mean survival time: 3

## CC1/C(=N\CCCN(C)C)c2c(nc3ccc(Cl)cc3c2O)CC1c1ccc(Cl)c(Cl)c1 (stereo in doubt)
Plasmodium berghei [12]
  No. of toxic deaths: 1
Plasmodium berghei [11]; 40 mg/kg
  No. of cured mice: 4
Plasmodium berghei [3]
  No. of cured mice: 4
Plasmodium berghei [6]; 20 mg/kg
  Delta mean survival time: 7.8
Plasmodium berghei [8]; 80 mg/kg
  Delta mean survival time: 10.7
Plasmodium berghei [9]; 40 mg/kg
  Delta mean survival time: 21

From ChEMBL document CHEMBL1126276, “Synthesis and antimalarial properties of 1-imino derivatives of 7-chloro-3-substituted-3,4-dihydro-1,9(2H,10H)-acridinediones and related structures” (J Med Chem, 1992)
